The source of these data is ChEMBL document CHEMBL4024716, “Pronounced anti-proliferative activity and tumor cell selectivity of 5-alkyl-2-amino-3-methylcarboxylate thiophenes” (Eur J Med Chem, 2017).

A short description of data set [1]: Drug uptake in cytoplasm of human PC3 cells at 10 uM measured immediately by confocal fluorescence microscopic method. It counts as ADME.
Data set [2] is described as follows: Drug uptake in nucleus of human PC3 cells at 10 uM measured immediately by confocal fluorescence microscopic method. It is filed as ADME, cell-based.
A short description of data set [3]: Drug uptake in golgi apparatus of human PC3 cells co-expressing RFP at 10 uM by confocal microscopic analysis. It is filed as ADME. An outline of the steps:
(§1)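 Cells were transduced with BacMam baculovirus (50 particles/cell) for 16–24 h to express organelle-targeted RFP (Golgi, lysosomes, early/late endosomes, mitochondria, ER). After two phenol red-free DMEM rinses, 10 μM NBD-labelled compound was added, and red and green signals were imaged immediately by confocal microscopy.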

The nature of data set [4]: Drug uptake in lysosomes of human PC3 cells co-expressing RFP at 10 uM by confocal microscopic analysis. It counts as ADME, Lysosome. The method in brief: as §1
Data set [5] is described as follows: Drug uptake in early endosome of human PC3 cells co-expressing RFP at 10 uM by confocal microscopic analysis. It counts as ADME. An outline of the steps:
as §1

Data set [6] in a line: Drug uptake in late endosome of human PC3 cells co-expressing RFP at 10 uM by confocal microscopic analysis. It counts as ADME. An outline of the steps: as §1
Data set [7] can be described thus: Drug uptake in mitochondria of human PC3 cells co-expressing RFP at 10 uM by confocal microscopic analysis. It is filed as ADME. The method in brief: as §1
Data set [8] is described as follows: Drug uptake in endoplasmic reticulum of human PC3 cells co-expressing RFP at 10 uM by confocal microscopic analysis. It is filed as ADME. The method in brief: as §1
Data set [9] is described as follows: Drug uptake in nucleus of human PC3 cells co-expressing RFP at 10 uM by confocal microscopic analysis. It counts as ADME, cell-based. The method in brief:
as §1

A short description of data set [10]: (§2) Drug uptake in nucleus of human PC3/TJ191 cells co-expressing RFP at 10 uM by confocal microscopic analysis. It is filed as ADME.
Data set [11] in a line: Drug uptake in nuclear membrane of human PC3 cells co-expressing RFP at 10 uM by confocal microscopic analysis. It is filed as ADME, cell membranes. The method in brief:
as §1

A short description of data set [12]: Drug uptake in golgi apparatus of human PC3/TJ191 cells co-expressing RFP at 10 uM by confocal microscopic analysis. It is filed as ADME.
Data set [13] in a line: Drug uptake in lysosomes of human PC3/TJ191 cells co-expressing RFP at 10 uM by confocal microscopic analysis. It counts as ADME, Lysosome.
A short description of data set [14]: Drug uptake in early endosome of human PC3/TJ191 cells co-expressing RFP at 10 uM by confocal microscopic analysis. It is filed as ADME.
Data set [15] in a line: Drug uptake in late endosome of human PC3/TJ191 cells co-expressing RFP at 10 uM by confocal microscopic analysis. It is filed as ADME.
Data set [16] in a line: Drug uptake in mitochondria of human PC3/TJ191 cells co-expressing RFP at 10 uM by confocal microscopic analysis. It is filed as ADME.
The nature of data set [17]: Drug uptake in endoplasmic reticulum of human PC3/TJ191 cells co-expressing RFP at 10 uM by confocal microscopic analysis. It counts as ADME.
Data set [18] is described as follows: as §2. It counts as ADME. The source holds these as a separate data set.
Data set [19] is described as follows: Drug uptake in nuclear membrane of human PC3/TJ191 cells co-expressing RFP at 10 uM by confocal microscopic analysis. It is filed as ADME, cell membranes.
A short description of data set [20]: Drug uptake in cytoplasm of human CEM cells at 10 uM measured immediately by confocal fluorescence microscopic method. It is filed as ADME.
Data set [21] in a line: Drug uptake in cytoplasm of human HeLa cells at 10 uM measured immediately by confocal fluorescence microscopic method. It counts as ADME, cell-based.
Data set [22] in a line: Drug uptake in nucleus of human CEM cells at 10 uM measured immediately by confocal fluorescence microscopic method. It counts as ADME, cell-based.
Data set [23] is described as follows: Drug uptake in nucleus of human HeLa cells at 10 uM measured immediately by confocal fluorescence microscopic method. It counts as ADME, cell-based.
Data set [24] can be described thus: Drug uptake in nucleus of human CEM cells at 10 uM measured after incubation by confocal fluorescence microscopic method. It counts as ADME, cell-based.
A short description of data set [25]: Drug uptake in nucleus of human PC3 cells at 10 uM measured after incubation by confocal fluorescence microscopic method. It counts as ADME, cell-based.
Data set [26] can be described thus: Drug uptake in nucleus of human HeLa cells at 10 uM measured after incubation by confocal fluorescence microscopic method. It counts as ADME, cell-based.
Another data set deals with CCRF-CEM. Briefly: Cytotoxicity against human CEM cells after 72 to 96 hrs by coulter counter method.
In another data set the test system is MOLT-4. Briefly: Cytotoxicity against human MOLT4 cells after 72 to 96 hrs by coulter counter method. It counts as functional, cell-based.
Another data set relates to Raji. The experiment in a line: Cytotoxicity against human Raji cells after 72 to 96 hrs by coulter counter method. It is filed as functional, cell-based.
In the next data set the test system is PC-3. The experiment in a line: Cytotoxicity against human PC3 cells after 72 to 96 hrs by coulter counter method.
The test system of another data set is Huh-7. Briefly: Cytotoxicity against human HuH7 cells after 72 to 96 hrs by coulter counter method. It counts as functional, cell-based.
The subject of another data set is CAKI-1. Briefly: Cytotoxicity against human Caki1 cells after 72 to 96 hrs by coulter counter method. It is filed as functional, cell-based.
Data set [27] relates to HeLa. The experiment in a line: Cytotoxicity against human HeLa cells after 72 to 96 hrs by coulter counter method. It is filed as functional, cell-based.
Data set [28] can be described thus: Selectivity ratio of IC50 for human Raji cells to IC50 for human CEM cells. It is filed as functional.
The subject of data set [29] is HeLa. Briefly: Selectivity ratio of IC50 for human HeLa cells to IC50 for human PC3 cells. It counts as functional.

Usually IC50 stands for the point on the concentration scale where inhibition reaches its midpoint. Higher therefore signals weaker potency in that assay.

Some results are limits rather than exact numbers.

`COC(=O)c1cc(CCCCCCCNc2ccc([N+](=O)[O-])c3nonc23)sc1N`: the Drug uptake result in data set [1] is listed as “Active”; in [2] it was “Not Active”; in [3], “Not Active”; in [4], “Not Active”; in data set [5], “Not Active”; in data set [6], “Not Active”. For the same compound, the Drug uptake result is “Active” in data set [7]; “Active” in data set [8]; “Active” in data set [9]; “Active” in data set [10]; “Active” in data set [11]; “Not Active” in data set [12]. Also, the Drug uptake result in data set [13] is reported as “Not Active”; in [14], “Not Active”; in [15] it was “Not Active”; in [16], “Not Active”; in data set [17] it was “Active”; in [18] it was “Active”. For the same compound, in [19], the Drug uptake entry is listed as “Active”.

For the compound `COC(=O)c1cc(CCCCCCCNS(=O)(=O)c2cccc3c(N(C)C)cccc23)sc1N`, the Drug uptake result in [20] was “Active”; in [1], “Active”; in data set [21], “Active”; in data set [22], “Not Active”; in data set [2], “Not Active”; in [23], “Not Active”. The Drug uptake entry in [24], in [25] and in data set [26] was “Not Active” each time.

On to `CCCc1cc(C(=O)OC)c(N)s1`, for which the half-maximal inhibitory concentration (IC50) in the data set on CCRF-CEM was found to be 6.9 µM; with MOLT-4 it was 2.1 µM; in the data set with Raji it was 104 µM; with PC-3, 3.4 µM; in the data set with Huh-7, 2.5 µM; in the data set with CAKI-1, 5.4 µM. Moreover, the concentration for half-maximal inhibition (IC50) with HeLa [27] stood at 61 µM. Also, the “Ratio IC50” value in data set [28] was 16; in the data set with HeLa [29], 18.

On to `CCc1cc(C(=O)OC)c(N)s1`, for which the half-inhibitory concentration (IC50) is 29 µM with MOLT-4; over 250 µM in the data set with Raji; 27 µM in the data set on PC-3; 84 µM with Huh-7; 92 µM in the data set with CAKI-1. Moreover, the “Ratio IC50” value in data set [28] is listed as over 1.4; in the data set with HeLa [29], 6.7.
